Calls of active or inactive are those of the source. The rule behind the calls is not given here.
How the values were obtained:
Mus musculus [1] = experiment: Immunostimulatory activity in C57BL/6 mouse assessed as induction of Th1 cytokine-biased response by measuring AUC ratio of IFN-gamma/IL-4 cytokine release at 100 ug/kg, ip measured after 24 hrs by ELISA; assay type: functional
Procedure, shortened: (§1)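 Female C57BL/6 mice given glycolipid ip at 100 µg/kg (DMSO stock diluted in PBS). Serum IFN-γ and IL-4 measured by ELISA at several time points up to 24 h, 3 mice per group tested individually. Th1 bias expressed as IFN-γ/IL-4 ratio and as area-under-curve ratio of IFN-γ/IL-4 release.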

[2] = biological target: T1, Antigen-presenting glycoprotein CD1d (Mus musculus) (UniProt P11609+P11610); experiment: Binding affinity to CD1d in C57BL/6 mouse splenocytes assessed as iNKT-cell stimulating activity by measuring IFN-gamma/IL-4 ratio at 0.01 uM incubated for 48 hrs by ELISA; assay type: cell-based; settings: in the assay text read “IFN-gamma/IL-4 ratio” for “IFN-gamma/IL-6 ratio”
Procedure, shortened: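 Splenocytes prepared and cultured as for the cytokine assay (1×10^5/well, RPMI 1640 with 10% FBS, 48 h, 37 °C). IFN-γ and IL-4 determined by ELISA at 0.01 µM glycolipid and expressed as the relative proportion (IFN-γ/IL-4 ratio).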

[3] = biological target: T1, Antigen-presenting glycoprotein CD1d (Mus musculus); experiment: Binding affinity to CD1d in C57BL/6 mouse splenocytes assessed as iNKT cell stimulating activity by measuring induction of Th1-cytokine, IFN-gamma production incubated for 48 hrs by ELISA; assay type: cell-based
Procedure, shortened: (§2)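 Spleens from female C57BL/6 mice passed through a 100 µM strainer, RBC-lysed (ammonium chloride/KHCO3/EDTA buffer, pH 7.2, 5 min, 4 °C), PBS-washed. Splenocytes at 1×10^5/well in RPMI 1640 with 10% FBS and 1% penicillin-streptomycin, exposed to glycolipid at three concentrations (0.01-1 µM) for 48 h at 37 °C. IFN-γ and IL-4 in supernatant measured by ELISA (pg/mL); α-GalCer positive control.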

[4] = biological target: T1, Antigen-presenting glycoprotein CD1d (Mus musculus); experiment: Binding affinity to CD1d in C57BL/6 mouse splenocytes assessed as iNKT cell stimulating activity by measuring maximal induction of Th2-cytokine, IL-4 production at 1 uM incubated for 48 hrs by ELISA; assay type: cell-based; procedure, shortened: as §2
Mus musculus [5] = experiment: Immunostimulatory activity in C57BL/6 mouse assessed as induction of Th1 cytokine-biased response by measuring IFN-gamma/IL-4 ratio at 100 ug/kg, ip measured after 24 hrs by ELISA
Mus musculus [6] = experiment: Immunostimulatory activity in C57BL/6 mouse assessed as IFN-gamma level in serum at 100 ug/kg, ip measured after 24 hrs by ELISA; assay type: functional
Procedure, shortened: (§3)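 Female C57BL/6 mice, 7-8 weeks, 25-28 g, SPF housing. Glycolipid 1 mg/mL DMSO stock diluted in PBS, given ip at 100 µg/kg. Serum taken at several time points after injection and IFN-γ and IL-4 measured by ELISA; 3 mice per group, each serum tested individually.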

[7] = biological target: T1, Antigen-presenting glycoprotein CD1d (Mus musculus); experiment: Binding affinity to CD1d in C57BL/6 mouse splenocytes assessed as iNKT cell stimulating activity by measuring maximal induction of Th1-cytokine, IFN-gamma production at 1 uM incubated for 48 hrs by ELISA; assay type: cell-based; procedure, shortened: as §2
[8] = biological target: T1, Antigen-presenting glycoprotein CD1d (Mus musculus); experiment: Binding affinity to CD1d in C57BL/6 mouse splenocytes assessed as iNKT cell stimulating activity by measuring induction of Th2-cytokine, IL-4 production incubated for 48 hrs by ELISA; assay type: cell-based; procedure, shortened: as §2
Mus musculus [9] = experiment: Immunostimulatory activity in C57BL/6 mouse assessed as increase in IL-4 level in serum at 100 ug/kg, ip measured after 6 hrs by ELISA; assay type: functional, organism-based; procedure, shortened: as §3
Splenocyte [10] = experiment: Induction of cell proliferation in C57BL/6 mouse splenocytes incubated for 48 hrs by MTT assay; assay type: functional, cell-based
Procedure, shortened: (§4)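 Female C57BL/6 splenocytes, strained and RBC-lysed, plated at 1×10^5/well in RPMI 1640 with 10% FBS and 1% penicillin-streptomycin, treated 48 h at 37 °C at 1, 0.1 and 0.01 µM. MTT (5 mg/mL) added for 4 h, formazan dissolved in DMSO, OD read at 570 nm. Viability given as % of medium-only control cells.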

Splenocyte [11] = experiment: Induction of cell proliferation in C57BL/6 mouse splenocytes at 1 uM incubated for 48 hrs by MTT assay; assay type: functional, cell-based; procedure, shortened: as §4
Splenocyte [12] = experiment: Cytotoxicity against C57BL/6 mouse splenocytes assessed as reduction in cell viability at 0.01 to 1 uM incubated for 48 hrs by MTT assay; assay type: cell-based; procedure, shortened: as §4
Mus musculus [13] = experiment: Immunostimulatory activity in C57BL/6 mouse assessed as induction of Th1 cytokine-biased response by measuring IFN-gamma/IL-6 ratio at 100 ug/kg, ip measured after 24 hrs by ELISA; assay type: functional; settings: in the assay text read “IFN-gamma/IL-4 ratio” for “IFN-gamma/IL-6 ratio”; procedure, shortened: as §1
Mus musculus [14] = experiment: Immunostimulatory activity in C57BL/6 mouse assessed as increase in IL-4 level in serum at 100 ug/kg, ip measured after 3 hrs by ELISA; assay type: functional, organism-based; procedure, shortened: as §3
Mus musculus [15] = experiment: Immunostimulatory activity in C57BL/6 mouse assessed as increase in IFN-gamma level in serum at 100 ug/kg, ip measured after 6 to 24 hrs by ELISA; assay type: functional, organism-based; procedure, shortened: as §3

| Ratio [2] | Activity [3] | Activity [4] | Activity [7] | Activity [8] | Structure (SMILES) | Ratio (Mus musculus [1]) | Ratio (Mus musculus [5]) | Activity (Mus musculus [6]) | Activity (Mus musculus [9]) | Activity (Splenocyte [10]) | Activity (Splenocyte [11]) | Activity (Splenocyte [12]) | Ratio (Mus musculus [13]) | Activity (Mus musculus [14]) | Activity (Mus musculus [15]) |
| --- | --- | --- | --- | --- | --- | --- | --- | --- | --- | --- | --- | --- | --- | --- | --- |
| 4.9 | Dose-dependent effect | Active | Active | Dose-dependent effect | CCCCCCCCCCCCCCCCCCCCCCCCCC(=O)N[C@@H](CO[C@H]1O[C@H](Cn2cc(C(=O)N[C@@H](CCCCN)C(=O)OC)nn2)[C@H](O)[C@H](O)[C@H]1O)[C@H](O)[C@H](O)CCCCCCCCCCCCCC | 23.6 | 5.6 | 3886 pg/mL | Active | Dose-dependent effect | Active | Non-Toxic | – | – | – |
| – | Dose-dependent effect | Active | Active | Dose-dependent effect | CCCCCCCCCCCCCCCCCCCCCCCCCC(=O)N[C@@H](CO[C@H]1O[C@H](CO)[C@H](O)[C@H](O)[C@H]1O)[C@H](O)[C@H](O)CCCCCCCCCCCCCC [RGI-7000] | 13.2 | – | 2925 pg/mL | – | – | – | – | 2.5 | Active | Active |
| 1.7 | Dose-dependent effect | Active | Active | Dose-dependent effect | CCCCCCCCCCCCCCCCCCCCCCCCCC(=O)N[C@@H](CO[C@H]1O[C@H](Cn2cc(C(=O)N[C@@H](CO)C(=O)OC)nn2)[C@H](O)[C@H](O)[C@H]1O)[C@H](O)[C@H](O)CCCCCCCCCCCCCC | – | – | 4755 pg/mL | – | Dose-dependent effect | Active | Non-Toxic | 1.8 | Active | Active |
| 3.3 | Dose-dependent effect | Active | Active | Dose-dependent effect | CCCCCCCCCCCCCCCCCCCCCCCCCC(=O)N[C@@H](CO[C@H]1O[C@H](Cn2cc(C(=O)N[C@@H](Cc3ccccc3)C(=O)OC)nn2)[C@H](O)[C@H](O)[C@H]1O)[C@H](O)[C@H](O)CCCCCCCCCCCCCC | – | – | Active | – | Dose-dependent effect | Active | Non-Toxic | – | Active | Active |
| 2.1 | Dose-dependent effect | Active | Active | Dose-dependent effect | CCCCCCCCCCCCCCCCCCCCCCCCCC(=O)N[C@@H](CO[C@H]1O[C@H](Cn2cc(C(=O)NCC(=O)OC)nn2)[C@H](O)[C@H](O)[C@H]1O)[C@H](O)[C@H](O)CCCCCCCCCCCCCC | – | – | Active | – | Dose-dependent effect | Active | Non-Toxic | – | Active | Active |

From ChEMBL document CHEMBL4609997, “Synthesis and biological activities of amino acids functionalized α-GalCer analogues” (Bioorg Med Chem, 2020)
